# Assay outcomes as filed in PubChem.
# Shown are actives, neighbours in structure and some others; about 4.1% of the full set was active somewhere.
# KCNQ1 inh: inhibitors of human KCNQ1 potassium channel; B-score at 10 µM; CHO-K1 KCNQ1, FluxOR thallium flux fluorescence; stronger effect = higher value; 1.3% of 310,000 active;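 active = compounds whose thallium flux B-score, printed positive for inhibition, exceeds three library SD while starting fluorescence stays within three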;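 also: channel opened by potassium depolarization with thallium stimulus after 20 min compound exposure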
# Cl transport mod: modulators of human KCC2 chloride dependent transport; Q9H2X9; KCC2 cells, thallium flux FluoZin-2 fluorescence; B-score of Tl+ flux slope (higher = more flux/activation; lower = inhibition) at 10 µM; 2.2% of 190,000 active;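 active = thallium flux slope and its plate-corrected score both differing from the plate sample mean at a set confidence after two filtering rounds, in either direction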;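 also: slope of fluorescence scaled to starting intensity during 10 to 20 s after thallium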
# KCNQ1 act: potentiators or activators of human KCNQ1 potassium channel | P51787 | B-score at 10 µM | 0.35% of 310,000 active | CHO-K1 KCNQ1, thallium flux FluxOR fluorescence; stronger effect = higher value;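 active = fluorescence ratio B-score, a plate-corrected score, at least three library SD, with initial intensity B-score within 5 SD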
#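 Doses: Single concentration per compound, DMSO matched to controls | Test system: KCNQ1-transfected CHO-K1 cells | Timing: 90 min dye loading and 20 min compound exposure, both at room temperature | Measured by: Kinetic FluxOR thallium fluorescence, 10-s 1-Hz baseline, 110-s post-stimulus read | Medium: Assay buffer with matched DMSO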
# KCNK3 inh: human KCNK3 channel inhibition, primary screen. O14649. CHO-KCNK3 thallium flux, FluxOR fluorescence; stronger effect = lower value. B-score at 10 µM. 0.84% of 340,000 active. AID 602410;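 active = B-score under library mean minus 4 SD, starting fluorescence ratio at most library mean plus 5 SD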;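 also: more negative B-score means stronger inhibition of thallium flux through KCNK3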
# hERG protect: shields human hERG channel from block by proarrhythmic agents. AID 1511. activation (rescue from dofetilide block), less the hit threshold, % at 10 µM. Q12809. 0.51% of 310,000 active. CHO-hERG, FluxOR thallium flux, dofetilide IC70 present;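 active = activation above the mean of controls blocked by dofetilide plus 5 SD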;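 also: thallium influx through hERG after potassium depolarization seen as dye fluorescence rise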
# KCNK9 block: human KCNK9 channel inhibition; Q9NPC2; HEK293 KCNK9, FluxOR thallium flux fluorescence; stronger effect = lower value; B-score at 10 µM; 1.2% of 310,000 active; AID 488922;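 active = ratio B-score over 3 SD below the library mean, with starting fluorescence within 5 SD of its mean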;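 also: negative B-score means less thallium flux so channel inhibition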
# KCNK9 block conf: human KCNK9 inhibitor confirmation; shares compounds with KCNK9 block; HEK293 KCNK9 cells, FluxOR thallium flux fluorescence; inhibition, % at 10 µM; 43% of 4,900 active;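 active = thallium signal inhibited by more than 5 SD of the compound-free buffer control wells, on both duplicate plates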;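 also: 0% = assay buffer control wells without compound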
# Kir21 sel: mouse Kir2.1 off-target activity of KCNK9 modulators. shares compounds with KCNK9 block. Kir2.1 cells, FluxOR thallium flux fluorescence. inhibition, % at 10 µM. 4% of 4,900 active. AID 492993;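 active = thallium signal drop more than 5 SD beyond the mean of the no-compound control wells, seen in both duplicate plates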;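 also: signal is fluorescence rise after thallium addition divided by baseline fluorescence; plate controls were assay buffer only for no effect and full block by chlorpromazine control for full effect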
# KCNK9 uninduced: non-induced cell nonspecific activity of KCNK9 modulators; shares compounds with KCNK9 block; non-induced KCNK9-HEK293, FluxOR thallium flux; inhibition, % at 10 µM; 40% of 4,900 active;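 active = thallium signal drop beyond 5 SD of the untreated control mean, on both duplicate plates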;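 also: plate controls were buffer only IC0 wells for no effect and SID17386958 at its maximal inhibitory level for full effect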
# The depositor's hits bear a star; i = inactive; · = not tested or not shown.
SMILES,KCNQ1 inh,Cl transport mod,KCNQ1 act,KCNK3 inh,hERG protect,KCNK9 block,KCNK9 block conf,Kir21 sel,KCNK9 uninduced
O=C(CCc1ccccc1)NCc1ccc2c(c1)OCO2,i,·,i,i,-5.9,i,·,·,·
Cc1cccc2sc(NC(=O)CCn3cccc3)nc12,i,-0.575,i,i,-15.6,i,·,·,·
CCOC(=O)C1=C(C)Nc2ccccc2N/C1=N\S(=O)(=O)c1ccc(Cl)cc1,·,·,·,i,·,·,·,·,·
O=[N+]([O-])c1ccccc1-c1ccc(C(=S)N2CCN(c3ccccc3)CC2)o1,i,0.0245,i,i,-5.7,i,i,i,i
COC(=O)c1sc(-c2ccc(C(C)(C)C)cc2)cc1NC(=O)CCC(=O)O,i,-0.593,i,i,-8.4,i,i,i,i
CCCn1c(N)c(N(CCOC)C(=O)CSc2cc(C)c3ccccc3n2)c(=O)[nH]c1=O,·,·,·,i,·,·,·,·,·
Cc1cc(-c2nn(-c3ccccc3F)cc2CN2CCN(c3ccccn3)CC2)c(C)s1,i,·,i,i,-7.5,i,i,i,i
COc1cccc(C2c3[nH]c4ccccc4c3CCN2Cc2cccn2-c2ncccn2)c1 (centres undefined),i,-1.73,i,i,-21.2,-8.29*,40.5%*,i,47.5%*
Cc1ccc(S(=O)(=O)N2CCN(C(=O)c3cc(S(=O)(=O)N4CCOCC4)c(Cl)cc3Cl)CC2)cc1,·,·,·,i,·,·,·,·,·
CCN(C(=O)CSc1nc2cc(C(F)(F)F)ccc2n1Cc1ccccc1)C1CCS(=O)(=O)C1 (centres undefined),i,-0.0333,i,i,-6.5,-10*,61.0%*,i,51.5%*
CCOc1ccccc1N(C)C(=O)c1cc2c(=O)n(CC)c3ccccc3c2s1,i,-3.35,i,i,-7.9,-13.8*,70.5%*,i,38.5%*
CC12CCC(C(=O)N(CC(=O)O)C1=O)C2(C)C (centres undefined),i,·,i,i,-8.4,i,·,·,·
O=C(CSc1ncnc2c1oc1ccccc12)c1cccs1,i,·,i,i,-1.7,i,·,·,·
CCOc1ccc2nc(N3CCCCCC3)sc2c1,i,·,i,i,-6.9,i,·,·,·
CSc1ccc(C(=O)Nc2cc(S(=O)(=O)N3CCOCC3)ccc2N2CCOCC2)cc1[N+](=O)[O-],·,·,·,i,·,·,·,·,·
Cc1ccc(S(=O)(=O)N2CCOCC2)cc1NC(=O)COC(=O)c1ccc(Br)o1,·,·,·,i,·,·,·,·,·
COc1cc(OC)c(C2CC(=O)N3CN(C)CSC3=C2C#N)cc1OC (centres undefined),i,·,i,i,-4.5,i,·,·,·
N#Cc1nc(-c2ccccc2)oc1NCCCn1ccnc1,i,-0.032,i,i,-19.2,i,·,·,·
COc1ccc(C(=O)N2CCCC(CCC(=O)NCc3ccccc3F)C2)c(OC)n1 (centres undefined),i,·,i,i,-8.8,i,·,·,·
CCN(CC)S(=O)(=O)c1cnccc1N1CCN(c2cccc(Cl)c2)CC1,i,0.00698,i,i,-0.9,-9.85*,35.5%*,i,27.0%*
CC(=O)N(c1ccccc1)C(C(=O)c1ccccc1)c1ccccc1 (centres undefined),·,·,·,i,·,·,·,·,·
Cc1cccc2sc(N(CCN(C)C)C(=O)c3cc(Cl)sc3Cl)nc12,i,0.303,i,i,-10.4,i,i,i,i
C=C(C)C1CCC(C)=C1COC(=O)Nc1ccccc1 (centres undefined),i,-1.38,i,i,-7.2,i,i,i,i
CCN(CC)c1ccc(/C=N/Nc2cccc(C)c2)c(O)c1,i,1.08,i,i,-7.0,i,i,i,i
CCC(C)NC(=O)C1CCC(=O)N1CCc1ccccc1 (centres undefined),i,·,i,i,-8.2,i,·,·,·
SMILES,KCNQ1 inh,Cl transport mod,KCNQ1 act,KCNK3 inh,hERG protect,KCNK9 block,KCNK9 block conf,Kir21 sel,KCNK9 uninduced
CCOC(=O)C1=C(CC)Nc2ccccc2N/C1=N\S(=O)(=O)c1ccc2ccccc2c1,i,-1.32,i,i,-17.4,i,i,i,i
Cc1ccc(NC(=O)c2cc(C)n(-c3cccc(C)c3)c2C)cc1,i,-0.242,i,i,-11.1,i,·,·,·
CCC(C)C(=O)Nc1nnc(CCc2ccccc2)s1 (centres undefined),i,·,i,i,-0.3,i,·,·,·
Cc1ccc(OCCn2c(C)c(/C=N/n3cnnc3)c3ccccc32)cc1,i,-0.463,i,i,-6.9,i,·,·,·
CCc1cc(C)cc(OCCOc2ccccc2/C=N/NC(C)=O)c1,i,·,i,i,-4.7,i,·,·,·
Cc1cc(C)c(-c2csc(NC(=O)C3=COCCO3)n2)c(C)c1,i,·,i,i,-5.9,i,i,i,i
O=C(NNC(=S)Nc1ccc(Cl)c(Cl)c1)c1cccc([N+](=O)[O-])c1,11*,-5.45*,i,i,-26.1,i,i,i,i
CCCn1cc(CN2CCCC(C(=O)c3cccc(OC(C)C)c3)C2)c(C)n1 (centres undefined),i,0.822,i,i,-8.0,i,i,i,i
Cc1cn(CC(=O)N(C)Cc2ccco2)c(=O)[nH]c1=O,·,·,·,i,·,·,·,·,·
Cc1cc(C)c(NC(=O)/C(C#N)=C/c2ccc(OCc3ccc(F)cc3)cc2)c(C)c1,i,0.127,i,i,-11.4,i,i,i,i
COc1ccc(C(=O)NC(=O)CSc2n[nH]c(N)n2)cc1,·,·,·,i,·,·,·,·,·
Cc1ccc(OCc2nc(C#N)c(N3CCCCC3)o2)cc1,i,-2.97,i,i,-10.9,i,·,·,·
